{"source": "paper PMC10866054", "about": "(Journal of Enzyme Inhibition and Medicinal Chemistry, 2024)", "key": {"[1]": {"system": "PC-3", "experiment": "MTT cytotoxicity, PC-3", "assay_type": "cell-based, human", "details": "for IC50: read-out: Cytotoxic activity IC50, PC-3, MTT, mean ± SD of three experiments; for fold superior to IC50 of the erlotinib, PC-3: PC-3 cell line, vs erlotinib"}, "[2]": {"biological_target": "PI3Kβ (p110β/p85α) (Homo sapiens, UniProt P42338)", "sequence (P42338 whole entry)": "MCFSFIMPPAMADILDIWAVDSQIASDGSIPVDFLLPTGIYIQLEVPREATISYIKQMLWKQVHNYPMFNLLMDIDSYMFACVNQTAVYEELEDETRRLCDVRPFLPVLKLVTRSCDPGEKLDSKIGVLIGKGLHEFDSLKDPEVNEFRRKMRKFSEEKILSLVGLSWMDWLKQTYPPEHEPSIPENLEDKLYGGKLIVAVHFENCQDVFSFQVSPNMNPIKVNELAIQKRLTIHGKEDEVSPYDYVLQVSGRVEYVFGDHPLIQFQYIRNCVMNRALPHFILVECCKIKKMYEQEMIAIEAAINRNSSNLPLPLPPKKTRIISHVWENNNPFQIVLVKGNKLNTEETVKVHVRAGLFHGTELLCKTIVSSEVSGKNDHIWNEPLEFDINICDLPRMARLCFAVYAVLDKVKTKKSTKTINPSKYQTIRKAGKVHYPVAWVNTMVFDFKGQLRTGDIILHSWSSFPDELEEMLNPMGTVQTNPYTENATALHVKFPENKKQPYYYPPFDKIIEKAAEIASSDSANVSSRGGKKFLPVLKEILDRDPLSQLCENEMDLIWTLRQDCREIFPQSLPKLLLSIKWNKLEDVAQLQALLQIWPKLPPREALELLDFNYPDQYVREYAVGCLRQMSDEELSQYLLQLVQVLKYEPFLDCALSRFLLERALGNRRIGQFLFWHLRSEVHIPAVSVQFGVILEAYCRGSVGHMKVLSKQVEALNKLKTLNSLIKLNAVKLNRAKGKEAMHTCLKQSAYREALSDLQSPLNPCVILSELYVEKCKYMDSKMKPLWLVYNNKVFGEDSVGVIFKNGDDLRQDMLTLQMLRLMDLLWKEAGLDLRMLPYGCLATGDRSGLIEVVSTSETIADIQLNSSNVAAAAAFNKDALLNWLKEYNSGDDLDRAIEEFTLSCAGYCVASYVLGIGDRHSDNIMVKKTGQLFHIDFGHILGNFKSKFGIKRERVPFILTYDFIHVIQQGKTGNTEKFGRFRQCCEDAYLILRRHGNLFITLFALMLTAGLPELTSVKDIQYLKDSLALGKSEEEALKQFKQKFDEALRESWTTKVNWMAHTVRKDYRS", "sequence (P27986 whole entry partner)": "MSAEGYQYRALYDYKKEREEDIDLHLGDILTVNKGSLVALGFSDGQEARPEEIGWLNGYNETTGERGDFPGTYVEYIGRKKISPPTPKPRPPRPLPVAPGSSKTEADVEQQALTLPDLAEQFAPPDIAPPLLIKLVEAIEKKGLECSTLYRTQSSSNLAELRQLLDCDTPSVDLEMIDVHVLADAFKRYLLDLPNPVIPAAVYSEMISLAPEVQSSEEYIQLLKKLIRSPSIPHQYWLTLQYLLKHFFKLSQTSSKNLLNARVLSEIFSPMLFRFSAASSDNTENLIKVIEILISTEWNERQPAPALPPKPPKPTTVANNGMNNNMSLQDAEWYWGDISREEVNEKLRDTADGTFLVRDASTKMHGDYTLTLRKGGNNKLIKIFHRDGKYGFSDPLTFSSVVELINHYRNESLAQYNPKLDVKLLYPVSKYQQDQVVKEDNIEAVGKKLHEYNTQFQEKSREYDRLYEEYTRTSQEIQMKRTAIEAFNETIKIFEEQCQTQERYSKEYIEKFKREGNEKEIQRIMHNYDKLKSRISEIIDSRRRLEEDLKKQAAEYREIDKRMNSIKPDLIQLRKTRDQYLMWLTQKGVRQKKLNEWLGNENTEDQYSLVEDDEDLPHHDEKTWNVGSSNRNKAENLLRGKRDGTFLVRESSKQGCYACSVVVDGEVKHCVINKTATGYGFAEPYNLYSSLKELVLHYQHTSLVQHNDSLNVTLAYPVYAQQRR", "experiment": "PI3Kβ Assay Kit", "assay_type": "biochemical"}, "[3]": {"system": "MDA-MB-231", "experiment": "MTT cytotoxicity, MDA-MB-231", "assay_type": "cell-based", "details": "Homo sapiens, MDA-MB-231, read-out: Cytotoxic activity IC50, MDA-MB-231"}, "[4]": {"system": "m-TOR", "experiment": "RT-qPCR gene expression of m-TOR in PC-3 cells", "assay_type": "cell-based, human", "details": "PC-3 cells treated at IC50 3.56 µM, compared to untreated cells", "how_it_was_run": "(§1)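 Control and treated cells (1×10^5) were trypsinised, spun at 5000 rpm and washed in PBS. Total RNA was isolated and cDNA synthesised. Gene-specific mRNA was measured by qPCR with IDT-designed primers, with a GAPDH primer pair included. Expression was given relative to untreated control cells.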"}, "[5]": {"experiment": "MTT cytotoxicity, normal prostate epithelial cells", "assay_type": "cell-based", "details": "human, HPrEC normal primary prostate epithelial cells"}, "[6]": {"system": "BAX", "experiment": "RT-qPCR gene expression of BAX in PC-3 cells", "assay_type": "cell-based, human", "details": "PC-3 cells treated at IC50, vs untreated PC-3", "how_it_was_run": "as §1"}, "[7]": {"biological_target": "PI3Kα (Homo sapiens, UniProt P42336)", "experiment": "PI3K isoform ELISA kit, PI3Kα", "assay_type": "biochemical", "details": "mean ± SD of three experiments"}, "[8]": {"system": "PC-3 cells", "experiment": "Annexin V/propidium iodide staining for apoptosis", "assay_type": "cell-based, human"}, "[9]": {"biological_target": "EGFR (Homo sapiens, UniProt P00533)", "sequence (P00533 25-1210)": "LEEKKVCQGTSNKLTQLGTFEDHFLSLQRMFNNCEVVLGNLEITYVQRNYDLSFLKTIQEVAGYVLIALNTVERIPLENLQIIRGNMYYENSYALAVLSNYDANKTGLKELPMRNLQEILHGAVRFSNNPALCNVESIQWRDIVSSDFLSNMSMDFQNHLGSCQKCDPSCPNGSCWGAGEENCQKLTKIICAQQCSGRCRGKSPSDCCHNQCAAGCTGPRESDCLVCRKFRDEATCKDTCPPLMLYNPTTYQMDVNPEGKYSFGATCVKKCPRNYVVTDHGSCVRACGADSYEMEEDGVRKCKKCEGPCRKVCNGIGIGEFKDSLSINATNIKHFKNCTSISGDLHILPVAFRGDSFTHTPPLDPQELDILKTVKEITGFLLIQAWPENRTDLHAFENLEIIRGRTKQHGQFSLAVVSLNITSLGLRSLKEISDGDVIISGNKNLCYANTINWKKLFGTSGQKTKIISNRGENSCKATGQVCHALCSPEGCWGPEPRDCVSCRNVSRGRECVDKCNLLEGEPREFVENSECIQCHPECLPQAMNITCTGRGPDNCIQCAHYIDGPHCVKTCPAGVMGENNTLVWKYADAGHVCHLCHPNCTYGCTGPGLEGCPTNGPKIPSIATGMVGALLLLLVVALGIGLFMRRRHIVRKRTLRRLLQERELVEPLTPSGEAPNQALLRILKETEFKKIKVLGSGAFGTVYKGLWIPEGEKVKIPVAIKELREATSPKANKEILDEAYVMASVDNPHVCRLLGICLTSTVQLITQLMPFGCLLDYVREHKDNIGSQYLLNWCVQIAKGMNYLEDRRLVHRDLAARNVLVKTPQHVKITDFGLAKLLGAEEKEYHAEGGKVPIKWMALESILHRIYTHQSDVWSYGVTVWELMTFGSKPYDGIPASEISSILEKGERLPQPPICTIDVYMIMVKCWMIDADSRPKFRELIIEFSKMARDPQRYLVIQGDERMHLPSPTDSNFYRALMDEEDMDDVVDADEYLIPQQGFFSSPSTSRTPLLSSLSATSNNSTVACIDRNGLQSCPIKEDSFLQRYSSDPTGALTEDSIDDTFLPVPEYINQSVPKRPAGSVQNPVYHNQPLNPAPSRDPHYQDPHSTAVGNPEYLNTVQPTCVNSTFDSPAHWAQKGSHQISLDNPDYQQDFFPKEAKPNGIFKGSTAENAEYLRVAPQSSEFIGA", "experiment": "EGFR Kinase Assay Kit", "assay_type": "biochemical"}, "[10]": {"biological_target": "PI3Kδ (Homo sapiens, UniProt O00329)", "sequence (O00329 whole entry, canonical isoform)": "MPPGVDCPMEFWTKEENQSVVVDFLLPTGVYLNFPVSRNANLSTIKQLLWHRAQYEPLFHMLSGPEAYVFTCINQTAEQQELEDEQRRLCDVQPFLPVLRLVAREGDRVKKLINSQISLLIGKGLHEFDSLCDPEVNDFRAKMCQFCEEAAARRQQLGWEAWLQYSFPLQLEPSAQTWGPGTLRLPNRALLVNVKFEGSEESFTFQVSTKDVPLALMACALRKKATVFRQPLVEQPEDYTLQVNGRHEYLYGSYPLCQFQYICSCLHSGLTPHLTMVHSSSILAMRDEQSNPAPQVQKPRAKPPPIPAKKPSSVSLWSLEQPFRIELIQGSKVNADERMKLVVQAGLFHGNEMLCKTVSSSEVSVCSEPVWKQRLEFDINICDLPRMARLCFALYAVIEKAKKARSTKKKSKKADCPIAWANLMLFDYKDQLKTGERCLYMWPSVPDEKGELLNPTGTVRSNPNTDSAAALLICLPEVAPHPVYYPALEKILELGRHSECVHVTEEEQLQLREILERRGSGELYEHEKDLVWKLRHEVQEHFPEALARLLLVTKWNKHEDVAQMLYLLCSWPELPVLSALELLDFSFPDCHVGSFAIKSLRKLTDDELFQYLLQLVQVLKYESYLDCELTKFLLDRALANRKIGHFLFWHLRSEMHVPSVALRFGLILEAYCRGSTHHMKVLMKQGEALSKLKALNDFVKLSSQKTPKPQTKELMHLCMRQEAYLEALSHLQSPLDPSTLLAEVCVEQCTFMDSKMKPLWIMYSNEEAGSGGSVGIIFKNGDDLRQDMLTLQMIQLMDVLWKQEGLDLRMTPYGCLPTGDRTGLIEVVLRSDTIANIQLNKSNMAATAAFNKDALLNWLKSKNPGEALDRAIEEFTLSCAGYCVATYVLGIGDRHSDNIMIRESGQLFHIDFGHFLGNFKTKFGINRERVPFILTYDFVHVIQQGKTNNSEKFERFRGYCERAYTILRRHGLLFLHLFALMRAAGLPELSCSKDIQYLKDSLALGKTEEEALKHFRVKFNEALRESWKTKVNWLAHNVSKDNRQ", "sequence (P27986 whole entry partner, canonical isoform)": "as the sequence (P27986 whole entry partner) above", "experiment": "PI3K isoform ELISA kit, PI3Kδ", "assay_type": "biochemical"}, "[11]": {"biological_target": "PI3Kγ (Homo sapiens, UniProt P48736)", "experiment": "PI3K isoform ELISA kit, PI3Kγ", "assay_type": "biochemical"}, "[12]": {"system": "BCl-2", "experiment": "RT-qPCR gene expression of BCl-2 in PC-3 cells", "assay_type": "cell-based, human", "details": "PC-3 cells treated at IC50, vs untreated PC-3", "how_it_was_run": "as §1"}, "[13]": {"system": "caspase 3", "experiment": "RT-qPCR gene expression of caspase 3 in PC-3 cells", "assay_type": "cell-based, human", "details": "PC-3 cells treated at IC50, vs untreated PC-3", "how_it_was_run": "as §1"}, "[14]": {"system": "HEPG-2", "experiment": "MTT cytotoxicity, HEPG-2", "assay_type": "cell-based, human", "details": "for IC50: Homo sapiens, HepG2, read-out: Cytotoxic activity IC50, HEPG-2"}, "[15]": {"system": "HCT-116", "experiment": "MTT cytotoxicity, HCT-116", "assay_type": "cell-based", "details": "Homo sapiens, HCT-116, read-out: Cytotoxic activity IC50, HCT-116"}, "[16]": {"system": "caspase 8", "experiment": "RT-qPCR gene expression of caspase 8 in PC-3 cells", "assay_type": "cell-based, human", "details": "PC-3 cells treated at IC50, vs untreated PC-3", "how_it_was_run": "as §1"}, "[17]": {"system": "AKT", "experiment": "RT-qPCR gene expression of AKT in PC-3 cells", "assay_type": "cell-based, human", "details": "PC-3 cells treated at IC50 3.56 µM, compared to untreated cells", "how_it_was_run": "as §1"}, "[18]": {"system": "P53", "experiment": "RT-qPCR gene expression of P53 in PC-3 cells", "assay_type": "cell-based, human", "details": "PC-3 cells treated at IC50, vs untreated PC-3", "how_it_was_run": "as §1"}, "[19]": {"system": "PC-3 cells", "experiment": "Cell cycle analysis", "assay_type": "cell-based, human", "details": "compound at IC50, 24 h"}}, "data": [{"molecule": "7-((amino-5-(isopropylthio)-4H-1,2,4-triazol-3-yl)methoxy)-3-ethyl-4,8-dimethyl-2H-chromen-2-one [Compound 8]", "values": [{"measurement": "IC50", "setting": "[1]", "result": "> 50", "unit": "µM"}]}, {"molecule": "CCc1c(C)c2ccc(OCC(=O)NN=Cc3ccc([N+](=O)[O-])cc3)cc2oc1=O", "note": "[Compound 4a, 2-((3-Ethyl-4-methyl-2-oxo-2H-chromen-7-yl)oxy)-N'-(4-nitrobenzylidene) acetohydrazide]", "values": [{"measurement": "IC50", "setting": "[2]", "result": 0.792, "unit": "µM"}, {"measurement": "IC50", "setting": "[3]", "result": "23.6 ± 0.36", "unit": "µM"}, {"measurement": "fold superior to IC50 of the erlotinib, PC-3", "setting": "[1]", "result": 1.2, "unit": "fold"}]}, {"molecule": "Cc1c(Cc2ccccc2)c(=O)oc2c(C)c(OCC(=O)NN=Cc3ccco3)ccc12", "note": "[Compound 4b, 2-((3-Benzyl-4,8-dimethyl-2-oxo-2H-chromen-7-yl)oxy)-N'-(furan-2-ylmethylene)acetohydrazide]", "values": [{"measurement": "IC50", "setting": "[3]", "result": "11.8 ± 0.98", "unit": "µM"}, {"measurement": "fold superior to IC50 of the erlotinib, PC-3", "setting": "[1]", "result": 1.36, "unit": "fold"}]}, {"molecule": "Cc1c(Cc2ccccc2)c(=O)oc2c(C)c(OCC(=O)NN=Cc3ccccc3)ccc12", "note": "[Compound 4c, 2-((3-Benzyl-4,8-dimethyl-2-oxo-2H-chromen-7-yl)oxy)-N'-benzylideneacetohydrazide]", "values": [{"measurement": "IC50", "setting": "[3]", "result": "8.5 ± 0.85", "unit": "µM"}]}, {"molecule": "Cc1c(Cc2ccccc2)c(=O)oc2c(C)c(OCC(=O)NN=Cc3ccc(Cl)cc3)ccc12", "note": "[Compound 4d, 2-((3-Benzyl-4,8-dimethyl-2-oxo-2H-chromen-7-yl)oxy)-N'-(4-chlorobenzylidene)acetohydrazide]", "values": [{"measurement": "IC50", "setting": "[3]", "result": "> 50", "unit": "µM"}]}, {"molecule": "Cc1c(Cc2ccccc2)c(=O)oc2c(C)c(OCC(=O)NN=Cc3ccc([N+](=O)[O-])cc3)ccc12", "note": "[Compound 4e, 2-((3-Benzyl-4,8-dimethyl-2-oxo-2H-chromen-7-yl)oxy)-N'-(4-nitrobenzylidene)acetohydrazide]", "values": [{"measurement": "IC50", "setting": "[2]", "result": 0.992, "unit": "µM"}, {"measurement": "IC50", "setting": "[3]", "result": "24.3 ± 2.28", "unit": "µM"}, {"measurement": "IC50", "setting": "[1]", "result": "23.1 ± 1.2", "unit": "µM"}]}, {"molecule": "CC(=NNC(=O)COc1ccc2c(C)c(Cc3ccccc3)c(=O)oc2c1C)c1ccc(Br)cc1", "note": "[Compound 5, 2-((3-benzyl-4,8-dimethyl-2-oxo-2H-chromen-7-yl)oxy)-N'-(1-(4-bromophenyl)ethylidene)acetohydrazide]", "values": [{"measurement": "downregulation of m-TOR gene expression", "setting": "[4]", "result": 2.6, "unit": "fold"}, {"measurement": "IC50", "setting": "[5]", "result": "95.5 ± 1.3", "unit": "µM"}, {"measurement": "IC50", "setting": "[2]", "result": 0.261, "unit": "µM"}, {"measurement": "PI3Kβ inhibitory activity relative to LY294002", "setting": "[2]; vs LY294002 as reference PI3Kβ inhibitor", "result": "twofold"}, {"measurement": "expression of BAX gene", "setting": "[6]", "result": 5.6, "unit": "fold"}, {"measurement": "IC50", "setting": "[7]", "result": "2.89 ± 0.33", "unit": "µM"}, {"measurement": "proportion of early apoptotic cells", "setting": "[8]; compound at IC50, lower right quadrant", "result": 22.62, "unit": "%"}, {"measurement": "proportion of late apoptotic cells", "setting": "[8]; compound at IC50, upper right quadrant", "result": 13.33, "unit": "%"}, {"measurement": "IC50", "setting": "[9]", "result": 0.181, "unit": "µM"}, {"measurement": "IC50", "setting": "[10]", "result": "5.49 ± 0.29", "unit": "µM"}, {"measurement": "IC50", "setting": "[3]", "result": "46.3 ± 2.7", "unit": "µM"}, {"measurement": "IC50", "setting": "[11]", "result": "5.04 ± 0.21", "unit": "µM"}, {"measurement": "downregulation of BCl-2 gene", "setting": "[12]", "result": 0.30, "unit": "fold"}, {"measurement": "upregulation of caspase 3 gene", "setting": "[13]", "result": 5.40, "unit": "fold"}, {"measurement": "cytotoxic activity times higher than erlotinib, HEPG-2", "setting": "[14]; HEPG-2 cell line, vs erlotinib", "result": 1.5, "unit": "times"}, {"measurement": "IC50", "setting": "[14]", "result": "14.2 ± 1.2", "unit": "µM"}, {"measurement": "IC50", "setting": "[15]", "result": "19.8 ± 0.55", "unit": "µM"}, {"measurement": "upregulation of caspase 8 gene", "setting": "[16]", "result": 2.96, "unit": "fold"}, {"measurement": "downregulation of AKT gene expression", "setting": "[17]", "result": 2.5, "unit": "fold"}, {"measurement": "induced expression of P53 gene", "setting": "[18]", "result": 3.83, "unit": "fold"}, {"measurement": "fold superior to IC50 of the erlotinib, PC-3", "setting": "[1]", "result": 3.45, "unit": "fold"}, {"measurement": "percentage of cells in G1 phase", "setting": "[19]", "result": 52.09, "unit": "%"}, {"measurement": "percentage of cells in G2/M phase", "setting": "[19]", "result": 5.8, "unit": "%"}, {"measurement": "percentage of cells in S phase", "setting": "[19]", "result": 42.11, "unit": "%"}]}, {"molecule": "CCNC(=S)NNC(=O)COc1ccc2c(C)c(CC)c(=O)oc2c1C", "note": "[Compound 6a, N-Ethyl-2-(2-((3-ethyl-4,8-dimethyl-2-oxo-2H-chromen-7-yl)oxy)acetyl)hydrazine-1-carbothioamide]", "values": [{"measurement": "IC50", "setting": "[3]", "result": "> 50", "unit": "µM"}]}, {"molecule": "C=CCNC(=S)NNC(=O)COc1ccc2c(C)c(CC)c(=O)oc2c1C", "note": "[Compound 6b, N-Allyl-2-(2-((3-ethyl-4,8-dimethyl-2-oxo-2H-chromen-7-yl)oxy)acetyl)hydrazine-1-carbothioamide]", "values": [{"measurement": "IC50", "setting": "[3]", "result": "> 50", "unit": "µM"}]}, {"molecule": "CCc1c(C)c2ccc(OCC(=O)NNC(=S)Nc3ccccc3)c(C)c2oc1=O", "note": "[Compound 6c, 2-(2-((3-Ethyl-4,8-dimethyl-2-oxo-2H-chromen-7-yl)oxy)acetyl)-N-phenylhydrazine-1-carbothioamide]", "values": [{"measurement": "IC50", "setting": "[3]", "result": "> 50", "unit": "µM"}]}, {"molecule": "CCc1c(C)c2ccc(OCc3nnc(S)n3N)c(C)c2oc1=O", "note": "[Compound 7, 7-((4-amino-5-mercapto-4H-1,2,4-triazol-3-yl)methoxy)-3-ethyl-4,8-dimethyl-2H-chromen-2-one]", "values": [{"measurement": "IC50", "setting": "[3]", "result": "> 50", "unit": "µM"}]}, {"molecule": "CCOc1ccc2c(C)c(CC)c(=O)oc2c1C", "note": "[Compound 9a, 7-Ethoxy-3-ethyl-4,8-dimethyl-2H-chromen-2-one]", "values": [{"measurement": "IC50", "setting": "[3]", "result": "> 50", "unit": "µM"}]}, {"molecule": "CCCOc1ccc2c(C)c(CC)c(=O)oc2c1C", "note": "[Compound 9b, 3-Ethyl-4,8-dimethyl-7-propoxy-2H-chromen-2-one]", "values": [{"measurement": "IC50", "setting": "[3]", "result": "> 50", "unit": "µM"}]}, {"molecule": "C=CCOc1ccc2c(C)c(CC)c(=O)oc2c1C", "note": "[Compound 9d, 7-(Allyloxy)-3-ethyl-4,8-dimethyl-2H-chromen-2-one]", "values": [{"measurement": "IC50", "setting": "[3]", "result": "> 50", "unit": "µM"}]}, {"molecule": "CCc1c(C)c2ccc(OCC=Cc3ccccc3)c(C)c2oc1=O", "note": "[Compound 9e, 7-(Cinnamyloxy)-3-ethyl-4,8-dimethyl-2H-chromen-2-one]", "values": [{"measurement": "IC50", "setting": "[3]", "result": "> 50", "unit": "µM"}]}, {"molecule": "C#Cc1cccc(Nc2ncnc3cc(OCCOC)c(OCCOC)cc23)c1", "note": "[Erlotinib, erlotinib, reference compound]", "values": [{"measurement": "IC50", "setting": "[5]", "result": "63.5 ± 5.56", "unit": "µM"}, {"measurement": "IC50", "setting": "[3]", "result": "11.1 ± 1.11", "unit": "µM"}, {"measurement": "IC50", "setting": "[14]", "result": "22.1 ± 0.46", "unit": "µM"}, {"measurement": "IC50", "setting": "[15]", "result": "17.8 ± 1.15", "unit": "µM"}]}, {"molecule": "O=c1cc(N2CCOCC2)oc2c(-c3ccccc3)cccc12", "note": "[LY294002, reference compound]", "values": [{"measurement": "IC50", "setting": "[10]", "result": "7.42 ± 0.36", "unit": "µM"}]}]}
